Here are results for ten compounds from article PMC4368043 (ACS Chemical Neuroscience, 2014).

The subject of data set [1] is SH-SY5Y cells. Briefly: Cell viability assay, thapsigargin as stressor. Conditions: 7.5 μM thapsigargin; for EC50: read-out: SH-SY5Y EC50 ± SEM, cytoprotection, dose-response; for cytoprotective activity against thapsigargin-induced cell death (in words): SH-SY5Y cells. The data set is classed as cell-based, human. In outline: (§1)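 Cells plated overnight at 37 °C, 5% CO2 in phenol red-free DMEM with 2% FBS (SH-SY5Y 4 × 10^4, H4 2.5 × 10^3 cells/well). Test compound in dose–response for 2 h, then thapsigargin 7.5 μM final for 18 h at 37 °C. Read by MTS absorbance at 490 nm. Viability % = background-subtracted (cell-free medium) relative to DMSO-only, no-thapsigargin wells. EC50 from dose–response curves. ≥3 repeats, mean ± SEM.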

Data set [2] has as its system H4 cells. Nature of the data set: Cell viability assay, thapsigargin as stressor. The data set is classed as cell-based, human. Conditions: 7.5 μM thapsigargin; for EC50: read-out: H4 EC50 ± SEM, cytoprotection, dose-response; for cytoprotective activity against thapsigargin-induced cell death (in words): H4 cells. In outline:
as §1

Data set [3] in a line: Microsomal stability assay. It is filed as in vitro ADME. Conditions: mouse, pooled mouse liver microsomes. The method, boiled down: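 Pooled mouse liver microsomes (1 μg/μL protein) preincubated 10 min at 37 °C with test compound (4 μM final). Started with NADPH (2 mM final) and incubated 1 h at 37 °C with shaking. Zero-time and end samples quenched in 5:1 acetonitrile:water and centrifuged. Indomethacin added as internal standard. Quantified by triple-quadrupole LC-MS/MS in MRM mode; % remaining at 1 h.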
In general terms: Liver microsomes are a subcellular fraction often used to study metabolism.

Data set [4] can be described thus: Plasma stability assay. It is filed as in vitro ADME. The note with it: male, C57BL/6, mouse. In outline:
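Plasma from male C57BL/6 mice, diluted 1:1 with PBS and warmed to 37 °C. Test compound added to 1 μM final and incubated 3 h at 37 °C with shaking. Zero-time and end samples quenched in 5:1 acetonitrile:water and centrifuged. Indomethacin added as internal standard. Quantified by LC-MS/MS in MRM mode; % remaining at 3 h.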

Data set [5] deals with p38 MAPK. Briefly: Immunoblotting of thapsigargin-induced phospho-p38 MAPK in H4 cells. The data set is classed as cell-based, human. Conditions: compound 25 μM and 5 μM 2 h, then 20 μM thapsigargin 1 h, immunoblot. The method, boiled down: (§2)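 H4 cells, 2.5 × 10^6 per 10 cm dish, grown overnight in phenol red-free DMEM with 2% FBS, then serum-starved 2 h. Test compound at 25 or 5 μM for 2 h, then thapsigargin 20 μM for 1 h. Lysed in RIPA buffer with protease and phosphatase inhibitors; protein measured by BCA. 50 μg run on 4–12% Bis-Tris SDS-PAGE and transferred to PVDF. Probed for phospho-p38, p38, phospho-JNK and JNK; HRP secondaries, ECL detection.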

In data set [6] the test system is JNK. Briefly: Immunoblotting of thapsigargin-induced phospho-JNK in H4 cells. The note with it: compound 25 μM and 5 μM 2 h, then 20 μM thapsigargin 1 h, immunoblot. The data set is classed as cell-based, human. The method, boiled down:
as §2
Background: Immunoblotting shows a protein as a band on a membrane.

Data set [7] relates to p38 MAPK. Nature of the data set: Activity of p38 MAPK pathway, H4-CHOP-luciferase reporter cells. It is filed as cell-based, human. The method, boiled down: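 H4 cells stably carrying pFR-Luc and pFA-CHOP plasmids, 1000 cells/well, grown 24 h in 10% FBS DMEM, then switched to phenol red-free DMEM with 2% FBS. Test compound for 1 h at 37 °C (10 μM with thapsigargin or CDDO-IM; 20 μM with MG132; 50 μM with ionomycin). Read by Steady-Glo luminescence. RLU % = background-subtracted (compound-only wells) relative to inducer-only wells. ≥3 repeats, mean ± SEM, one-way ANOVA.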
(A reporter such as luciferase makes a cellular process visible.)

The subject of data set [8] is panel of 46 receptors, ion channels, and transporters. Nature of the data set: NIMH PDSP off-target panel. The data set is classed as binding.

Structures are written as SMILES. “Also recorded” adds a separate entry of the source.

Take `CC1(C)CC(=O)C2=C(C1)Nc1cc(C(F)(F)F)ccc1NC2c1ccc(N2CCCC2)cc1` (centres unmarked) [4ee, 3,3-Dimethyl-11-(4-(pyrrolidin-1-yl)phenyl)-7-(trifluoromethyl)-2,3,4,5,10,11-hexahydro-1H-dibenzo[b,e][1,4]diazepin-1-one]: the 50% effective concentration (EC50) in data set [1] came to 14 ± 0.18 µM; in data set [2] it was 18.8 ± 2.77 µM. Besides, in data set [3], the fraction remaining at 1 h, 4 μM came to 1.8 ± 0.4%. Besides, the fraction remaining at 3 h, 1 μM in data set [4] was determined as 98.8 ± 3.7%.

As to `CC1(C)CC(=O)C2=C(C1)Nc1cc(C(F)(F)F)ccc1NC2c1ccc(N2CCCCC2)cc1` (centres unmarked) [4ff, 3,3-Dimethyl-11-(4-(piperidin-1-yl)phenyl)-7-(trifluoromethyl)-2,3,4,5,10,11-hexahydro-1H-dibenzo[b,e][1,4]diazepin-1-one], the EC50 in data set [1] was found to be 16 ± 0.82 µM; in data set [2], 19.5 ± 2.15 µM. The same compound displayed a share remaining at 1 h, 4 μM in data set [3] of 4.7 ± 1.7%. Moreover, the fraction remaining at 3 h, 1 μM in data set [4] was at least 100%.

In the case of `CCN(CC)c1ccc(C2Nc3ccc(C(=O)c4ccccc4)cc3NC3=C2C(=O)CC(C)(C)C3)cc1` (centres unmarked) [4hh, 7-Benzoyl-11-(4-(diethylamino)phenyl)-3,3-dimethyl-2,3,4,5,10,11-hexahydro-1H-dibenzo[b,e][1,4]diazepin-1-one], the “cytoprotective activity against thapsigargin-induced cell death (in words)” value (shortened to “cytoprotective activity”) in data set [1] is “very strong cytoprotective activity”. This compound registered a share remaining at 1 h, 4 μM in data set [3] of 7.9 ± 6.3%. In data set [4], this compound displayed a share remaining at 3 h, 1 μM of at least 100%. In data set [5], the “p38 activity (phosphorylation) in response to thapsigargin” value is recorded as “significantly reduced”. In data set [6], the “JNK activity (phosphorylation) in response to thapsigargin” value is reported as “significantly reduced”. Also, in data set [7] (10 μM compound 1 h, CDDO-IM 600 nM 18 h), the “p38 activation initiated by CDDO-IM (CHOP-luciferase RLU)” value was “reduced p38 activation”. Besides, the “p38 activation initiated by thapsigargin (CHOP-luciferase RLU)” value in data set [7] (10 μM compound 1 h, thapsigargin 20 nM 18 h) is on record as “reduced p38 activation”. For the same compound, the “p38 activity stimulated by MG132 (CHOP-luciferase RLU)” value in data set [7] (20 μM compound 1 h, MG132 740 nM 18 h) is on record as “had no effect”. The “p38 activation initiated by ionomycin (CHOP-luciferase RLU)” value in data set [7] (50 μM compound 1 h, ionomycin 120 nM 18 h) is “reduced p38 activation”. In addition, in data set [7] (H4-CHOP-luciferase reporter cells, inducers that disrupt calcium homeostasis), the “calcium regulator-induced p38 MAPK activation” value is recorded as “moderate inhibition; also recorded: inhibits”. For the same compound, in data set [8], the “off-target interactions in PDSP panel” value was “No significant off-target interactions were detected”.

For the compound `CC1(C)CC(=O)C2=C(C1)Nc1cc(C(=O)c3ccccc3)ccc1NC2c1ccc(N2CCCCC2)cc1` (centres unmarked) [4jj, 7-Benzoyl-3,3-dimethyl-11-(4-(piperidin-1-yl)phenyl)-2,3,4,5,10,11-hexahydro-1H-dibenzo[b,e][1,4]diazepin-1-one], the amount remaining at 1 h, 4 μM in data set [3] turned out to be 12.9 ± 1.6%. Moreover, in data set [4], the fraction remaining at 3 h, 1 μM was at least 100%.

Take `CC1(C)CC(=O)C2=C(C1)Nc1cc(C(=O)c3ccccc3)ccc1NC2c1ccc(O)cc1` (centres unmarked) [4ll, 7-Benzoyl-11-(4-hydroxyphenyl)-3,3-dimethyl-2,3,4,5,10,11-hexahydro-1H-dibenzo[b,e] [1,4]diazepin-1-one]: the “cytoprotective activity” value in data set [1] and in data set [2] was “devoid of cytoprotective activity” in each case.

Consider `CC1(C)CC(=O)C2=C(C1)Nc1cc(C(=O)c3ccccc3)ccc1NC2c1ccsc1` (centres unmarked) [4mm, 7-Benzoyl-3,3-dimethyl-11-(thiophen-3-yl)-2,3,4,5,10,11-hexahydro-1H-dibenzo[b,e] [1,4]diazepin-1-one], for which the “cytoprotective activity” value in data set [1] was “devoid of cytoprotective activity; also recorded: does not”; in data set [2], “devoid of cytoprotective activity”. The “p38 activity (phosphorylation) in response to thapsigargin” value in data set [5] is listed as “had no effect”. For the same compound, the “JNK activity (phosphorylation) in response to thapsigargin” value in data set [6] is listed as “had no effect”.

With `CN(C)c1ccc(C2Nc3ccc(Br)cc3NC3=C2C(=O)CC(C)(C)C3)cc1` (centres unmarked) [4s, 7-Bromo-11-(4-(dimethylamino)phenyl)-3,3-dimethyl-2,3,4,5,10,11-hexahydro-1H-dibenzo [b,e][1,4]diazepin-1-one], the EC50 in data set [2] was 12.9 ± 0.92 µM.

Take `CC1(C)CC(=O)C2=C(C1)Nc1cc(Br)ccc1NC2c1ccc(N2CCCC2)cc1` (centres unmarked) [4t, 7-Bromo-3,3-dimethyl-11-(4-(pyrrolidin-1-yl)phenyl)-2,3,4,5,10,11-hexahydro-1H-dibenzo [b,e][1,4]diazepin-1-one]: the EC50 in data set [1] was 14.6 ± 1.61 µM. This compound also returned an amount remaining at 1 h, 4 μM in data set [3] of 0.1 ± 0.1%. Further, the amount remaining at 3 h, 1 μM in data set [4] is at least 100%.

`CCCCN(CCCC)c1ccc(C2Nc3ccc(Br)cc3NC3=C2C(=O)CC(C)(C)C3)cc1` (centres unmarked) [4w, 7-Bromo-11-(4-(dibutylamino)phenyl)-3,3-dimethyl-2,3,4,5,10,11-hexahydro-1H-dibenzo [b,e][1,4]diazepin-1-one]: the “cytoprotective activity” value in data set [1] was “but not in SH-SY5Y cells”. In addition, the EC50 in data set [2] was determined as 13.1 ± 2.53 µM.

In data set [3], `CCN(CC)c1ccc(C2Nc3ccc(-c4ccccc4)cc3NC3=C2C(=O)CC(C)(C)C3)cc1` (centres unmarked) [4y, 11-(4-(Diethylamino)phenyl)-3,3-dimethyl-7-phenyl-2,3,4,5,10,11-hexahydro-1H-dibenzo [b,e][1,4]diazepin-1-one] registered an amount remaining at 1 h, 4 μM of 1.8 ± 2.1%. Further, the fraction remaining at 3 h, 1 μM in data set [4] was 97.9 ± 5.7%.

One may read the EC50 as the midpoint of the concentration-response curve. By fraction remaining is commonly meant the share of the starting amount still present when the sample was taken.
